M1 PAM – positive allosteric modulators of human M1 muscarinic receptor | actives 0.088% (n = 360,000) | AID 588819 | P11229 | CHO-K1 hM1, Fluo-8 calcium fluorescence, ACh EC20; 0% = ACh EC20, 100% = maximal ACh | activation, % at 3 µM; in the data active = activation above about 19%, passing the limit was not always enough
Target sequence (P11229 whole entry, looked up): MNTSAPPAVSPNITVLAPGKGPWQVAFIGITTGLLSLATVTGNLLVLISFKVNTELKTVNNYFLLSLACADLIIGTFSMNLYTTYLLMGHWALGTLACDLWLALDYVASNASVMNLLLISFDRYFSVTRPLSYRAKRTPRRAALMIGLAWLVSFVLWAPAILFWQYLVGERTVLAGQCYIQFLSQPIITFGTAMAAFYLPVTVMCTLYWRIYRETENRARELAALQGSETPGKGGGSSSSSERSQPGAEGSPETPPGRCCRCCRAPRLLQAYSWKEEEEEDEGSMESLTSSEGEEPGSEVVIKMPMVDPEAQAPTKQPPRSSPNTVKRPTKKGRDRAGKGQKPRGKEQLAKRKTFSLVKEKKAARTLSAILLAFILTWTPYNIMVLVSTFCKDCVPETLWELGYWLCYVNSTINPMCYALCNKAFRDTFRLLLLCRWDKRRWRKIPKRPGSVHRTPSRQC
CHRM1 antagonist – human CHRM1 antagonism; P11229; actives 1.3% (n = 360,000); inhibition, % at 3 µM; CHO-K1 hM1, Fluo-8 calcium fluorescence, ACh EC80 antagonist;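 active = percent inhibition above its own plate's cutoff, namely the mean of that plate's compound wells plus 3 SD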;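 also: peak over basal fluorescence ratio during 140 s after agonist addition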
M5 ag – agonists of human muscarinic M5 receptor (CHRM5); P08912; activation, % at 3 µM; AID 624037; CHO-K1 hM5 cells, Fluo-8 calcium fluorescence; 0% DMSO wells, 100% maximal acetylcholine response; actives 0.19% (n = 360,000);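 active = activation above the run's mean over test compounds plus 3 SD, cut at about 23% in these data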;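 also: signal is peak over basal fluorescence ratio across the kinetic read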
M1 ag – agonists of human M1 muscarinic receptor; actives 0.33% (n = 360,000); activation, % at 3 µM; AID 588814; CHO-K1 hM1, Fluo-8 calcium fluorescence, agonist mode; 0% DMSO, 100% acetylcholine EC100; P11229;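 active = activation above the run's mean compound activation plus 3 SD, cut at about 16% in these data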;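 also: peak over basal fluorescence ratio within a 140 s kinetic read after compound addition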
M5 antag – CHRM5 antagonism in calcium assay; actives 0.59% (n = 360,000); AID 624040; P08912; inhibition, % at 3 µM; CHO-hM5 cells, Fluo-8 calcium fluorescence, ACh EC80;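 active = inhibition above a per-plate cutoff, the mean of that plate's test compounds plus 3 SD, cut at about 27% in these data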
CHRM5 PAM – potentiates acetylcholine response at human M5 receptor. CHO-K1 hM5, Fluo-8 calcium, ACh EC20 PAM; 0% = ACh EC20, 100% = ACh EC100. activation, % at 3 µM. actives 0.3% (n = 360,000). AID 624038;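 active = activation above the run cutoff, the mean activation of all test compounds plus 3 SD, cut at about 18% in these data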
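Measured by: Fluo-8 calcium fluorescence; material: human M5 receptor in CHO-K1 cells; schedule: Post-acetylcholine fluorescence recording 140 s; benchmarks: low control EC20 acetylcholine (0%), high control EC100 acetylcholine (100%); read-out: Max/basal fluorescence ratio as % of EC20–EC100 ACh window; compound: single dose, 3 µM nominal final test concentration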
Hits are given with their value; 0 = inactive; - = no result shown. The list is not random: actives were taken first. Their share in the collection is about 2.1%.

SMILES	M1 PAM	CHRM1 antagonist	M5 ag	M1 ag	M5 antag	CHRM5 PAM
COc1ccc(C(=O)CCc2ccc(OC)c(OC)c2)cc1	0	0	0	0	0	0
CCOc1ncccc1C(=O)NCCc1c[nH]c2ccccc12	0	0	0	0	0	0
CCc1nc2ccc(C(=O)Nc3cccc(OCC(=O)N(C)C)c3)cn2c1N(C)Cc1cc2ccccc2s1	0	50	0	0	33	0
CC(C)(C)c1cc(-c2nc(N)nc(N)n2)c(O)c(C(C)(C)C)c1	0	0	0	0	0	24
CCS(=O)(=O)N1CCCC(C(=O)c2ccc(OC)cc2C)C1 (configuration not stated)	0	0	0	0	0	0
CC(=O)N1CCN(Cc2nc(C(c3ccccc3)c3ccccc3)no2)CC1	0	0	0	0	0	0
Cc1ccc(/C=C2\SC(=S)N(CCC(=O)NNC(=O)c3cccc(O)c3)C2=O)cc1	0	32	0	0	0	0
Cc1cc(OC(C)C(=O)NCCc2c[nH]c3ccccc23)c2c(C)cc(=O)oc2c1 (configuration not stated)	0	0	0	0	0	0
CCOc1cc(S(=O)(=O)NCc2cccs2)ccc1Cl	0	0	0	0	0	0
O=C(NCCN1CCOCC1)c1ccc2c(c1)N(Cc1ccccc1F)C(=O)CS2	0	59	0	0	0	0
Cc1ccc(Nc2nc(-c3c(C)nc4ccccn34)cs2)cc1	0	23	0	0	0	0
OCCNCc1ccc(OCc2ccc(Cl)cc2Cl)cc1	0	0	0	0	0	0
CC(C)Cn1c(N)c(C(=O)COC(=O)CC23CC4CC(CC(C4)C2)C3)c(=O)n(C)c1=O	0	33	0	0	0	0
CS(=O)(=O)N1CCN(C(=O)c2cc(-c3cccnc3)nc3ccc(Cl)cc23)CC1	0	0	0	0	0	0
CC(=O)c1cccc(NC(=O)Nc2ccc3c(c2)N(C)C(=O)CS3)c1	0	35	0	0	30	0
O=C1c2cccc3c(O)ccc(c23)C(=O)N1Cc1ccco1	0	30.3	26.1	68.2	0	0
CCCCC(O)(CCN1CCOCC1)c1ccc(Cl)cc1 (configuration not stated)	0	87.2	0	0	32.2	0
O=C(O)C1CCCN1S(=O)(=O)c1ccccc1 (configuration not stated)	0	0	0	0	0	26
CCC1Sc2ccc(S(=O)(=O)Nc3ccc(OC)cc3)cc2NC1=O (configuration not stated)	0	0	0	0	0	0
CCN(CC)CC(O)COC(c1ccccc1)c1ccccc1 (configuration not stated)	0	0	0	0	0	0
O=[N+]([O-])c1ccc(NN=Cc2ccc(O)cc2)nc1	0	0	0	0	0	0
Cc1ccc(C(=O)OCC(=O)NCc2cccs2)s1	0	0	0	0	0	0
COc1ccc(C(=O)C2CCCN(Cc3c(O)cccc3OC)C2)cc1OC (configuration not stated)	0	0	0	0	0	0
Cc1ccc(N2C(=O)CC(Sc3nc4ccccc4o3)C2=O)cc1Cl (configuration not stated)	0	0	0	0	0	0
COc1ccc(C(=O)/C=C2\Sc3ccccc3N2C)cc1	0	0	0	0	0	0
SMILES	M1 PAM	CHRM1 antagonist	M5 ag	M1 ag	M5 antag	CHRM5 PAM
COc1ccc(-[n+]2c(C)cc(/C=C3\Sc4ccccc4N3C)cc2C)cc1	0	81	0	0	48	0
COc1ccccc1-n1nc(C(=O)NCc2ccco2)c2ccccc2c1=O	0	15	0	0	0	0
COc1ccc(Br)c(Cn2c(C)c(C(=O)NCc3cccc([N+](=O)[O-])c3)sc2=O)c1	0	89	0	0	0	0
Cc1cc(C)c(C(=O)c2ccc(C(=O)N3CCCCC3)cc2)c(C)c1	0	0	0	36	0	0
CCc1nc(N)nc(N)c1-c1ccc(N(C)Cc2ccccc2)c([N+](=O)[O-])c1	0	95	0	0	0	0
COc1cccc(NC(=O)COC(=O)COc2cccc3c2OC(C)(C)C3)c1	0	0	0	0	0	0
COC(=O)c1cccnc1-n1c(=O)c2cccnc2n(Cc2ccc([N+](=O)[O-])cc2)c1=O	0	0	0	18.3	0	0
O=C(COC(=O)/C=C/c1cccc(F)c1)Nc1ncccn1	24	0	0	0	0	0
CCCCNC(=O)N1CCN(c2ncccn2)CC1	0	0	0	0	0	0
CCOC(=O)c1c(C2COc3ccccc3O2)csc1NC(=O)c1ccccc1 (configuration not stated)	0	0	0	0	0	0
COc1ccccc1CNC(=O)CCC(=O)Nc1nnc(C(C)C)s1	0	0	0	0	0	0
CC(C)C(O)(C#CCN1CCCCCC1)c1ccccc1 (configuration not stated)	0	87	0	0	60	0
O=C(c1ccc(Br)o1)N1CCN(C23CC4CC(CC(C4)C2)C3)CC1	0	67	0	0	0	0
O=C(Nc1ccccc1-c1nc2ccccc2[nH]1)c1ccc(S(=O)(=O)N2CCCCC2)cc1	0	0	0	0	0	0
COc1ccc(Cl)cc1-c1n[nH]c(=S)n1C1CCCCC1	0	0	0	0	0	0
O=S(=O)(NC1CCCC1)c1ccc(S(=O)(=O)NC2CCCC2)cc1	0	0	28	0	0	0
CC(C)S(=O)(=O)NC(=O)C1(C)CCN1C(=O)Cc1ccccc1 (configuration not stated)	0	0	0	0	29	0
O=C(CN1CCN(C(c2ccccc2)c2ccccc2)CC1)N1N=CCC1c1ccccc1 (configuration not stated)	0	48	0	0	0	0
CC(C)c1ccc(-c2nc(N3CCCCCC3)nc3n[nH]c(N)c23)cc1	0	0	0	0	0	0
NCCCCCc1nnc(SCc2cccc(Cl)c2)o1	0	29.9	0	0	80.3	0
CC(=O)Nc1ccc(N2C(=O)c3cccc4c(O)ccc(c34)C2=O)cc1	0	38.9	63.6	98.0	27.9	0
NC(=O)C1CCN(Cc2ccc(OCc3ccccc3)cc2)CC1	0	0	0	0	0	0
Cc1ccc(NC(=S)NNC(=O)c2cccc([N+](=O)[O-])c2)cc1Cl	0	0	0	0	28	0
CCOc1ccc(CN2CCN(c3ncnc4scc(-c5ccccc5)c34)CC2)cc1	0	0	0	22	0	0
COc1ccc(NS(=O)(=O)c2ccc(N3CCOCC3)c(N)c2)cc1	0	30.9	0	0	0	0
COC(=O)CC1C(=O)NCCN1C(=O)CSc1nnc(Nc2ccc(OC)cc2)s1 (configuration not stated)	0	0	0	0	0	0
COc1ccc(C(=O)NNC(=O)c2ccc(C(C)(C)C)cc2)cc1	0	0	0	0	0	0
CCCCC1CCC(c2nc(-c3ccccn3)no2)CC1 (configuration not stated)	0	0	0	0	0	0
O=C(Nc1cccnc1)c1cn(-c2ccccc2)nc1-c1cccs1	0	0	0	0	0	0
CC(C)NC(=O)CN1CCN(Cc2nc(C(c3ccccc3)c3ccccc3)no2)CC1	0	51.7	0	0	0	0
